Measured values: ChEMBL document CHEMBL1139509, “Design, synthesis, and antipicornavirus activity of 1-[5-(4-arylphenoxy)alkyl]-3-pyridin-4-ylimidazolidin-2-one derivatives” (J Med Chem, 2005)
Blank lines part the entries; values can stand above or below the molecule they belong to.

Legend:
Enterovirus [1] = test: In vitro inhibitory concentration against human enterovirus EV71-2231 strain; assay type: functional, organism-based, Enterovirus A71
How it was run: (§1)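 CPE-inhibition (neutralization) assay on RD cells seeded at 3 × 10⁵ cells/mL in DMEM/10% FBS and grown 24-30 h to about 90% confluency. Virus (100 TCID50) was mixed with graded compound concentrations and adsorbed 1 h at 37 °C. Cells were overlaid with DMEM, 5% FBS and 2% DMSO, incubated 64 h at 37 °C, then glutaraldehyde-fixed and crystal violet-stained, with A570 read-out. IC50 is 50% CPE reduction versus virus control. Triplicate, at least twice.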

Enterovirus [2] = test: Ratio of CC50 to that of IC50 against human enterovirus EV71-4643 strain; assay type: functional, Enterovirus A71
Enterovirus [3] = test: Ratio of CC50 to that of IC50 against human enterovirus EV71-2231 strain; assay type: functional, Enterovirus A71
[4] = Cytotoxicity against human rhabdomyosarcoma cells; assay type: cell-based
How it was run: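 RD (rhabdomyosarcoma) cells were exposed to test compounds at various concentrations for 96 h at 37 °C. Viable cells were counted by trypan blue staining. CC50 is the concentration that reduces viability to 50% of the untreated control culture. Triplicate, run at least twice.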

Enterovirus [5] = test: In vitro inhibitory concentration against human enterovirus EV71-4643 strain; assay type: functional, organism-based, Enterovirus A71; how it was run: as §1
Enterovirus [6] = test: In vitro inhibitory concentration against human enterovirus EV71; assay type: functional, organism-based, Viruses; how it was run: as §1
Human rhinovirus sp. = test: In vitro inhibitory concentration against Rhinovirus 1B; assay type: functional, organism-based, Viruses
Coxsackievirus [7] = test: Inhibitory concentration against Coxsackievirus B4; assay type: functional, organism-based, Viruses; how it was run: as §1
Enterovirus [8] = test: Inhibitory concentration against human enterovirus EV71 (1743) genotype B; assay type: functional, organism-based, Viruses; how it was run: as §1
Coxsackievirus [9] = test: Inhibitory concentration against Coxsackievirus A24; assay type: functional, organism-based, Viruses; how it was run: as §1
[10] = Inhibitory concentration against Human rhinovirus 14; assay type: functional, human rhinovirus type 14; how it was run: as §1
Coxsackievirus [11] = test: Inhibitory concentration against Coxsackievirus A9; assay type: functional, organism-based, Viruses; how it was run: as §1
Coxsackievirus [12] = test: Inhibitory concentration against Coxsackievirus B2; assay type: functional, organism-based, Viruses; how it was run: as §1
Enterovirus [13] = test: Inhibitory concentration against human enterovirus EV71 (2231) genotype C; assay type: functional, organism-based, Viruses; how it was run: as §1
[14] = Inhibitory concentration against Echovirus 29; assay type: functional, Viruses; how it was run: as §1
Coxsackievirus [15] = test: Inhibitory concentration against Coxsackievirus B1; assay type: functional, organism-based, Viruses; how it was run: as §1
Enterovirus [16] = test: Inhibitory concentration against human enterovirus EV71 (BrCr) genotype A; assay type: functional, organism-based, Viruses; how it was run: as §1
Coxsackievirus [17] = test: Inhibitory concentration against Coxsackievirus A10; assay type: functional, organism-based, Viruses; how it was run: as §1
Coxsackievirus [18] = test: Inhibitory concentration against Coxsackievirus A16; assay type: functional, organism-based, Viruses; how it was run: as §1
[19] = Inhibitory concentration against Echovirus 9; assay type: functional, Viruses; how it was run: as §1
Coxsackievirus [20] = test: Inhibitory concentration against Coxsackievirus B3; assay type: functional, organism-based, Viruses; how it was run: as §1
Coxsackievirus [21] = test: Inhibitory concentration against Coxsackievirus B6; assay type: functional, organism-based, Viruses; how it was run: as §1
Enterovirus [22] = test: Inhibitory concentration against human enterovirus EV71 (2086) genotype C; assay type: functional, organism-based, Viruses; how it was run: as §1
rhinovirus A2 = test: Inhibitory concentration against Human rhinovirus 2; assay type: functional, organism-based, human rhinovirus type 2; conditions: Rhinovirus A; how it was run: as §1
Coxsackievirus [23] = test: Inhibitory concentration against Coxsackievirus B5; assay type: functional, organism-based, Viruses; how it was run: as §1
Enterovirus [24] = test: Inhibitory concentration against human enterovirus EV68; assay type: functional, organism-based, Viruses
Enterovirus [25] = test: Inhibitory concentration against human enterovirus EV71 (4643) genotype C; assay type: functional, organism-based, Viruses; how it was run: as §1
[26] = In vitro inhibitory concentration against Coxsackievirus B4; assay type: functional, Viruses; how it was run: as §1
[27] = In vitro inhibitory concentration against Echovirus 6; assay type: functional, Viruses
Enterovirus [28] = test: Inhibitory concentration against Human Enterovirus 71; assay type: functional, organism-based, Viruses; how it was run: as §1

Structure (SMILES): CCCc1nc(-c2ccc(OCCC(C)CCN3CCN(c4ccncc4)C3=O)cc2)no1 (stereo unspecified)
IC50 (Enterovirus [1]): 55 nM
Selectivity index (Enterovirus [2]): >657
Selectivity index (Enterovirus [3]): >227
CC50 [4]: > 12.5 µM
IC50 (Enterovirus [5]): 19 nM

Structure (SMILES): CN(CCOc1ccc(-c2ccc(Cl)cc2)cc1)CCN1CCN(c2ccncc2)C1=O
IC50 (Enterovirus [1]): 1180 nM
CC50 [4]: 25 µM
IC50 (Enterovirus [5]): 400 nM

Structure (SMILES): CCc1nc(-c2ccc(OCCC(C)CCN3CCN(c4ccncc4)C3=O)cc2)no1 (stereo unspecified)
IC50 (Coxsackievirus [7]): 1270 nM
IC50 (Enterovirus [8]): 15 nM
IC50 (Coxsackievirus [9]): 150 nM
IC50 [10]: 830 nM
IC50 (Coxsackievirus [11]): > 25000 nM
IC50 (Coxsackievirus [12]): 4.79 µM
IC50 (Enterovirus [13]): 15 nM
IC50 [14]: 2630 nM
IC50 (Coxsackievirus [15]): 46 nM
IC50 (Enterovirus [16]): 10 nM
IC50 (Coxsackievirus [17]): 560 nM
IC50 (Enterovirus [1]): 15 nM
IC50 (Coxsackievirus [18]): 87 nM
Selectivity index (Enterovirus [2]): >50000
Selectivity index (Enterovirus [3]): >1666
IC50 [19]: 500 nM
IC50 (Coxsackievirus [20]): > 25 µM
IC50 (Coxsackievirus [21]): > 25 µM
IC50 (Enterovirus [22]): 4 nM
CC50 [4]: > 25 µM
IC50 (rhinovirus A2): 1580 nM
IC50 (Coxsackievirus [23]): 4500 nM
IC50 (Enterovirus [24]): 5.46 µM
IC50 (Enterovirus [25]): 0.5 nM
IC50 (Enterovirus [5]): 0.5 nM

Structure (SMILES): O=C1N(CCC(CCOc2ccc(-c3ccc(Cl)cc3)cc2)Cc2ccccc2)CCN1c1ccncc1 (stereo unspecified)
IC50 (Enterovirus [1]): > 10000 nM
CC50 [4]: > 10 µM
IC50 (Enterovirus [5]): > 10000 nM

Structure (SMILES): O=C1N(CCC(CCOc2ccc(-c3ccc(Cl)cc3)cc2)c2ccccc2)CCN1c1ccncc1 (stereo unspecified)
IC50 (Enterovirus [1]): > 25000 nM
CC50 [4]: > 25 µM
IC50 (Enterovirus [5]): > 25000 nM

Structure (SMILES): O=C1N(CCN(CCOc2ccc(-c3ccc(Cl)cc3)cc2)Cc2ccccc2)CCN1c1ccncc1
IC50 (Enterovirus [1]): > 5000 nM
CC50 [4]: > 5 µM
IC50 (Enterovirus [5]): > 5000 nM

Structure (SMILES): CC(CCCCN1CCN(c2ccncc2)C1=O)Oc1ccc(-c2ccc(Cl)cc2)cc1 (stereo unspecified)
IC50 (Enterovirus [1]): 600 nM
CC50 [4]: > 12.5 µM
IC50 (Enterovirus [5]): 53 nM

Structure (SMILES): N#Cc1ccc2c(c1)CCC(c1ccc(Cl)cc1)O2 (stereo unspecified)
IC50 [26]: 320 nM
IC50 (Enterovirus [6]): 450 nM
IC50 [27]: 480 nM

Structure (SMILES): Cc1nc(-c2ccc(OCCC(C)CCN3CCN(c4ccncc4)C3=O)cc2)no1 (stereo unspecified)
IC50 (Enterovirus [1]): 10 nM
Selectivity index (Enterovirus [2]): >6944
Selectivity index (Enterovirus [3]): >625
CC50 [4]: > 6.25 µM
IC50 (Enterovirus [5]): 0.9 nM

Structure (SMILES): O=C1N(CCCCCOc2ccc(-c3ccc(Cl)cc3)cc2)CCN1c1ccncc1
IC50 (Enterovirus [8]): 92 nM
IC50 (Coxsackievirus [9]): 1300 nM
IC50 [10]: > 12500 nM
IC50 (Coxsackievirus [11]): 71 nM
IC50 (Coxsackievirus [12]): > 12.5 µM
IC50 (Enterovirus [13]): 76 nM
IC50 [14]: 390 nM
IC50 (Coxsackievirus [15]): > 12500 nM
IC50 (Enterovirus [16]): 130 nM
IC50 (Coxsackievirus [17]): > 12500 nM
IC50 (Enterovirus [1]): 76 nM
IC50 (Coxsackievirus [18]): > 12500 nM
IC50 [19]: 1310 nM
IC50 (Coxsackievirus [20]): > 12.5 µM
IC50 (Coxsackievirus [21]): > 12.5 µM
IC50 (Enterovirus [22]): 43 nM
IC50 (Enterovirus [28]): 38 nM
CC50 [4]: 6.25 µM
IC50 (rhinovirus A2): > 12500 nM
IC50 (Coxsackievirus [23]): 1140 nM
IC50 (Enterovirus [24]): > 12.5 µM
IC50 (Enterovirus [25]): 38 nM
IC50 (Enterovirus [5]): 38 nM

Now from value to molecule, other results behind:

IC50 (Enterovirus [6]): 4560 nM
IC50 (Human rhinovirus sp.): 1010 nM
Structure (SMILES): c1ccc(C2COc3ccc(C4=NCCO4)cc3C2)cc1 (stereo unspecified)

IC50 (Enterovirus [1]): 230 nM
IC50 (Enterovirus [5]): 36 nM
Structure (SMILES): CC(CCCCOc1ccc(-c2ccc(Cl)cc2)cc1)N1CCN(c2ccncc2)C1=O (stereo unspecified)
CC50 [4]: 12.5 µM

IC50 (Enterovirus [1]): > 25000 nM
IC50 (Enterovirus [5]): 130 nM
Structure (SMILES): CC(C)(CCCN1CCN(c2ccncc2)C1=O)COc1ccc(-c2ccc(Cl)cc2)cc1
CC50 [4]: > 25 µM

IC50 (Enterovirus [1]): 600 nM
IC50 (Enterovirus [5]): 170 nM
Structure (SMILES): CCC(CCOc1ccc(-c2ccc(Cl)cc2)cc1)CCN1CCN(c2ccncc2)C1=O (stereo unspecified)
CC50 [4]: > 25 µM

IC50 (Enterovirus [1]): > 25000 nM
IC50 (Enterovirus [5]): 22900 nM
Structure (SMILES): Cc1cc(COc2ccc(-c3ccc(Cl)cc3)cc2)cc(CN2CCN(c3ccncc3)C2=O)c1
CC50 [4]: > 25 µM

IC50 (Enterovirus [1]): > 25000 nM
IC50 (Enterovirus [5]): 2110 nM
Structure (SMILES): CC(C)C(CCOc1ccc(-c2ccc(Cl)cc2)cc1)CCN1CCN(c2ccncc2)C1=O (stereo unspecified)
CC50 [4]: > 25 µM

IC50 (Enterovirus [1]): 20 nM
IC50 (Enterovirus [5]): 5 nM
Structure (SMILES): CC(CCCOc1ccc(-c2ccc(Cl)cc2)cc1)CN1CCN(c2ccncc2)C1=O (stereo unspecified)
CC50 [4]: > 25 µM
